Reference: ChEMBL document CHEMBL1641579, “Synthesis and biological evaluation of 7-substituted-1-(3-bromophenylamino)isoquinoline-4-carbonitriles as inhibitors of myosin light chain kinase and epidermal growth factor receptor” (Bioorg Med Chem, 2011)

Columns and labels:
[1] = target: T1, MAP kinase-activated protein kinase 5 (Homo sapiens) (UniProt Q8IW41); assay: Inhibition of PRAK assessed as residual activity at 10 uM
T1 sequence (whole entry): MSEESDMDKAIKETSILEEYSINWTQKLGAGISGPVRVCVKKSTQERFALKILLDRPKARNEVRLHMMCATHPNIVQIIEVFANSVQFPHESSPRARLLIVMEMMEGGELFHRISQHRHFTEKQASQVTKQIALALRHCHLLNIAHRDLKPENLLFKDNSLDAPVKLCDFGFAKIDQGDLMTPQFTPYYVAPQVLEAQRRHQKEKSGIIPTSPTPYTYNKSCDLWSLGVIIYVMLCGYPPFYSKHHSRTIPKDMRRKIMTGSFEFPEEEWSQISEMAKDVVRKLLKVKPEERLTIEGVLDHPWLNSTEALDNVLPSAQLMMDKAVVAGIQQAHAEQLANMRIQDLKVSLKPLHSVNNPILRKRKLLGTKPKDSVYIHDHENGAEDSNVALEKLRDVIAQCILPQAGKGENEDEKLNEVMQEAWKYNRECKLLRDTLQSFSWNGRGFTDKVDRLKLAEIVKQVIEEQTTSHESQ
Summary of the method: (§1)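 Panel screen by radioactive kinase assay at a single inhibitor concentration. Score is the percent activity remaining relative to DMSO controls (100%).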

[2] = target: Maternal embryonic leucine zipper kinase (Homo sapiens) (UniProt Q14680); assay: Inhibition of MELK assessed as residual activity at 10 uM
Summary of the method: (§2)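 Kinase panel screen run as a radioactive activity assay at single compound concentration. Score reported as percent activity remaining relative to DMSO controls (100%).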

[3] = target: Ribosomal protein S6 kinase beta-1 (Homo sapiens) (UniProt P23443); assay: Inhibition of S6K1 assessed as residual activity at 10 uM; summary of the method: as §1
Sequence of Ribosomal protein S6 kinase beta-1 (Homo sapiens) (P23443 whole entry, looked up): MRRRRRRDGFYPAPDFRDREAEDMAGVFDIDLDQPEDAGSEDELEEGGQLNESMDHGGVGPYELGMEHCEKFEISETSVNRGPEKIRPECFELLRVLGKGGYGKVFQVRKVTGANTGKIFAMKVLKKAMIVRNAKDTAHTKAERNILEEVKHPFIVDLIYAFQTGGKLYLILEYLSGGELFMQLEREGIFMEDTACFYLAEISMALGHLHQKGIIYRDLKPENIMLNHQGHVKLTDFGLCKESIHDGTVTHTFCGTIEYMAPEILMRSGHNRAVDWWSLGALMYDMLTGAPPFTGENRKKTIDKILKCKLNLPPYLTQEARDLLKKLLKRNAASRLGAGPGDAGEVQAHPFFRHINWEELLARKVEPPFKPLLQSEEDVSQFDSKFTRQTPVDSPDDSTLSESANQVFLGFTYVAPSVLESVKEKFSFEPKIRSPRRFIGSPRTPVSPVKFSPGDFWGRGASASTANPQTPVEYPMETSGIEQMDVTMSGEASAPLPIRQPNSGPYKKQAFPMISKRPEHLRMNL

[4] = target: Aurora kinase B (Homo sapiens) (UniProt Q96GD4); assay: Inhibition of aurora B assessed as residual activity at 10 uM; summary of the method: as §1
Sequence of Aurora kinase B (Homo sapiens) (Q96GD4 whole entry): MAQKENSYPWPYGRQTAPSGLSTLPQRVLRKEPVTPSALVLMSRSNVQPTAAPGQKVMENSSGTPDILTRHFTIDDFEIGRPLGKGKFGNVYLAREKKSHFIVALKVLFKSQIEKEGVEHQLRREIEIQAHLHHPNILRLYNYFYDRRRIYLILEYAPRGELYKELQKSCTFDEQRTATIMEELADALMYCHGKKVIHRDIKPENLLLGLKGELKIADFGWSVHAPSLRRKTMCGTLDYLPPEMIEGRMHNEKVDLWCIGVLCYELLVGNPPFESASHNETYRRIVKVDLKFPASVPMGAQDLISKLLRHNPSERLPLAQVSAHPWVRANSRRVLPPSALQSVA

[5] = target: Tyrosine-protein kinase BTK (Homo sapiens) (UniProt Q06187); assay: Inhibition of BTK assessed as residual activity at 10 uM; summary of the method: as §2
Sequence of Tyrosine-protein kinase BTK (Homo sapiens) (Q06187 whole entry): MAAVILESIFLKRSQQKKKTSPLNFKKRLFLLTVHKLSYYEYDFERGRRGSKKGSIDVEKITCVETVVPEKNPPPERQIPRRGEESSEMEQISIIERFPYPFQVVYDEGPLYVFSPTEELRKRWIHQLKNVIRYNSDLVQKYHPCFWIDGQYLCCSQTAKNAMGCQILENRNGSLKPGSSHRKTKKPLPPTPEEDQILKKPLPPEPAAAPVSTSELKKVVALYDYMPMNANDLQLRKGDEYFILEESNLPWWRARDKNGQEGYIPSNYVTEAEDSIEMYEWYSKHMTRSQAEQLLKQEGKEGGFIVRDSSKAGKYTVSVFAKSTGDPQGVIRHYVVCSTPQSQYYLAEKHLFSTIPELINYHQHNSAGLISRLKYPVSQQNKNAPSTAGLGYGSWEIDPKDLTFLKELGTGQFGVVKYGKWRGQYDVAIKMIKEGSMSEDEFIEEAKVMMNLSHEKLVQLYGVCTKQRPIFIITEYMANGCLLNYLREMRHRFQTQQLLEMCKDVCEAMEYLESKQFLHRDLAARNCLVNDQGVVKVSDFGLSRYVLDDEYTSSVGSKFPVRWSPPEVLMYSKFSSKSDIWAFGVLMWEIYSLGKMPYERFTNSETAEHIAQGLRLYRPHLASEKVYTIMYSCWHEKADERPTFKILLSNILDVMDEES

[6] = Inhibition of PHK assessed as residual activity at 10 uM; summary of the method: as §1
[7] = target: Serine/threonine-protein kinase pim-2 (Homo sapiens) (UniProt Q9P1W9); assay: Inhibition of PIM2 assessed as residual activity at 10 uM; summary of the method: as §1
[8] = target: Protein kinase C alpha type (Homo sapiens) (UniProt P17252); assay: Inhibition of PKCalpha assessed as residual activity at 10 uM; summary of the method: as §1
[9] = target: Serine/threonine-protein kinase PAK 5 (Homo sapiens) (UniProt Q9P286); assay: Inhibition of PAK5 assessed as residual activity at 10 uM; summary of the method: as §1
Sequence of Serine/threonine-protein kinase PAK 5 (Homo sapiens) (Q9P286 whole entry, looked up): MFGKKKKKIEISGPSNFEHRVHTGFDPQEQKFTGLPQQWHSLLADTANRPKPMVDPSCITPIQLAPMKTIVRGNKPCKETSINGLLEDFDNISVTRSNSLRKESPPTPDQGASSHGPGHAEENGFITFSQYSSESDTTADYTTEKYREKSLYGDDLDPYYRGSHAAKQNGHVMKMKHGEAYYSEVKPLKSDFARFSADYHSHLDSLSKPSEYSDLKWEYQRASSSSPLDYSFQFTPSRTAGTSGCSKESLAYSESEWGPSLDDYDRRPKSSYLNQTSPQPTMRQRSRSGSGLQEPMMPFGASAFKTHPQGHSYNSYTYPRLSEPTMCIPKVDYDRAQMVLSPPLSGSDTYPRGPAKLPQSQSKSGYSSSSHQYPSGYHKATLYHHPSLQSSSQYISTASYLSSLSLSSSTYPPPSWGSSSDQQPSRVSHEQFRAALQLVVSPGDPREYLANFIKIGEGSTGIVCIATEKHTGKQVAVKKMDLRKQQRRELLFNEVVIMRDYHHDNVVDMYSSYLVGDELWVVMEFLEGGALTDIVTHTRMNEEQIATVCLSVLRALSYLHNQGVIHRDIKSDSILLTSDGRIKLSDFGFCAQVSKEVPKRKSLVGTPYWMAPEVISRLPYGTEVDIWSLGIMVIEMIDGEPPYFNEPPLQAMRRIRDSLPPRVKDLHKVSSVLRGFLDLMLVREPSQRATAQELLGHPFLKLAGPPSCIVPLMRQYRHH

[10] = target: Tyrosine-protein kinase Yes (Homo sapiens) (UniProt P07947); assay: Inhibition of YES1 assessed as residual activity at 10 uM; summary of the method: as §1
[11] = target: Misshapen-like kinase 1 (Homo sapiens) (UniProt Q8N4C8); assay: Inhibition of MINK1 assessed as residual activity at 10 uM; summary of the method: as §2
[12] = target: T2, Dual specificity protein kinase TTK (Homo sapiens) (UniProt P33981); assay: Inhibition of TTK assessed as residual activity at 10 uM; summary of the method: as §1
T2 sequence (whole entry): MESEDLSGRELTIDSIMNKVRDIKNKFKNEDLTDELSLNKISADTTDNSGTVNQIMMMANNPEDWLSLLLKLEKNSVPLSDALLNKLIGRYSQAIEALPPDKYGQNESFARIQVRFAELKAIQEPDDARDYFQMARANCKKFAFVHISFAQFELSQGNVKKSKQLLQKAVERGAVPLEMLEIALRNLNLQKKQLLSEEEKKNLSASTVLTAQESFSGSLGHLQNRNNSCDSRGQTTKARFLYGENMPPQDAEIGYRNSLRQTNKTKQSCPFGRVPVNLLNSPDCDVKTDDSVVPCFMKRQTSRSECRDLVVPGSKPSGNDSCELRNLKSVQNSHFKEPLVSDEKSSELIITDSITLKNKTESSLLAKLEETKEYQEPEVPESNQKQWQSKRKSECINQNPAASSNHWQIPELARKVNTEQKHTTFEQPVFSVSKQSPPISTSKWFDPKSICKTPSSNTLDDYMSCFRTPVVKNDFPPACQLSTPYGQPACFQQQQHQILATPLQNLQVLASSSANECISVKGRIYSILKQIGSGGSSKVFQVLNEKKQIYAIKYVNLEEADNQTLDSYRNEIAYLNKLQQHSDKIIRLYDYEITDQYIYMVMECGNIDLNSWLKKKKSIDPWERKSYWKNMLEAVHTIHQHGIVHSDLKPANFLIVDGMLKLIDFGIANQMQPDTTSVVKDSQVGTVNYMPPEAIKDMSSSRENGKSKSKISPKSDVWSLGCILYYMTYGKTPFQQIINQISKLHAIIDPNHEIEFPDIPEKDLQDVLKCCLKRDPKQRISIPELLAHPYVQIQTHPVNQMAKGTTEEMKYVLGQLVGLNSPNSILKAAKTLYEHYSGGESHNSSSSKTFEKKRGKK

[13] = target: Serine/threonine-protein kinase PAK 6 (Homo sapiens) (UniProt Q9NQU5); assay: Inhibition of PAK6 assessed as residual activity at 10 uM; summary of the method: as §1
Sequence of Serine/threonine-protein kinase PAK 6 (Homo sapiens) (Q9NQU5 whole entry, looked up): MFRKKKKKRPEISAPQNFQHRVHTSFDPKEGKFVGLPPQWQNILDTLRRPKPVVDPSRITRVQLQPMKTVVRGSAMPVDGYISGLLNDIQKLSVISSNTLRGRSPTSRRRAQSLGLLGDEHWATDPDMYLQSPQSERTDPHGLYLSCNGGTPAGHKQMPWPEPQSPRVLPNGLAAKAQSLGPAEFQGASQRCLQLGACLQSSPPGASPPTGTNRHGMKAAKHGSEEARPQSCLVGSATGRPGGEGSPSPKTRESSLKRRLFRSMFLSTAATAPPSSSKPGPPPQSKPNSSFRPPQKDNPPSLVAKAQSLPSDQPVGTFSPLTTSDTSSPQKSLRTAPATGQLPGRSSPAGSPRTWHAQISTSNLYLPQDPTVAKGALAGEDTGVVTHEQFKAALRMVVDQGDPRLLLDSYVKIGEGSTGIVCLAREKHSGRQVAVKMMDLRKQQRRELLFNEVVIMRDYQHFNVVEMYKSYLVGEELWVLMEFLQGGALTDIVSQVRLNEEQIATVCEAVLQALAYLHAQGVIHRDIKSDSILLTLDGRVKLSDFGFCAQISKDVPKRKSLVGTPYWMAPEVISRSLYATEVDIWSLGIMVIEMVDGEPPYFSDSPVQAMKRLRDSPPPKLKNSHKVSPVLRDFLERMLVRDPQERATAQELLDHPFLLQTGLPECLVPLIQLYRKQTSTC

[14] = target: Tyrosine-protein kinase CSK (Homo sapiens) (UniProt P41240); assay: Inhibition of CSK assessed as residual activity at 10 uM; summary of the method: as §2
[15] = target: Serine/threonine-protein kinase pim-3 (Homo sapiens) (UniProt Q86V86); assay: Inhibition of PIM3 assessed as residual activity at 10 uM; summary of the method: as §1
[16] = target: MAP kinase-activated protein kinase 2 (Homo sapiens) (UniProt P49137); assay: Inhibition of MAPKAPK2 assessed as residual activity at 10 uM; summary of the method: as §2
Sequence of MAP kinase-activated protein kinase 2 (Homo sapiens) (P49137 whole entry, looked up): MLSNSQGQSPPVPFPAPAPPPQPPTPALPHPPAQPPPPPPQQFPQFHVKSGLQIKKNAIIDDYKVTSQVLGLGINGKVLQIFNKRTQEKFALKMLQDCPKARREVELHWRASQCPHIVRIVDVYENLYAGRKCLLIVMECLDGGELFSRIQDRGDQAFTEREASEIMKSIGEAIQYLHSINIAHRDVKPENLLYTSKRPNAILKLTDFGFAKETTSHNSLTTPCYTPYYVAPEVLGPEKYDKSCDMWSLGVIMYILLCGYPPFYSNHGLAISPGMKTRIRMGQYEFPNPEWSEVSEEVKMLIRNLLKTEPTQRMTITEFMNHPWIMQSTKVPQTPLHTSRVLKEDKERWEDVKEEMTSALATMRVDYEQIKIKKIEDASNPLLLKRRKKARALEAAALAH

[17] = target: Insulin receptor (Homo sapiens) (UniProt P06213); assay: Inhibition of IR assessed as residual activity at 10 uM; summary of the method: as §2
[18] = target: Homeodomain-interacting protein kinase 3 (Homo sapiens) (UniProt Q9H422); assay: Inhibition of HIPK3 assessed as residual activity at 10 uM; summary of the method: as §2
Sequence of Homeodomain-interacting protein kinase 3 (Homo sapiens) (Q9H422 whole entry, looked up): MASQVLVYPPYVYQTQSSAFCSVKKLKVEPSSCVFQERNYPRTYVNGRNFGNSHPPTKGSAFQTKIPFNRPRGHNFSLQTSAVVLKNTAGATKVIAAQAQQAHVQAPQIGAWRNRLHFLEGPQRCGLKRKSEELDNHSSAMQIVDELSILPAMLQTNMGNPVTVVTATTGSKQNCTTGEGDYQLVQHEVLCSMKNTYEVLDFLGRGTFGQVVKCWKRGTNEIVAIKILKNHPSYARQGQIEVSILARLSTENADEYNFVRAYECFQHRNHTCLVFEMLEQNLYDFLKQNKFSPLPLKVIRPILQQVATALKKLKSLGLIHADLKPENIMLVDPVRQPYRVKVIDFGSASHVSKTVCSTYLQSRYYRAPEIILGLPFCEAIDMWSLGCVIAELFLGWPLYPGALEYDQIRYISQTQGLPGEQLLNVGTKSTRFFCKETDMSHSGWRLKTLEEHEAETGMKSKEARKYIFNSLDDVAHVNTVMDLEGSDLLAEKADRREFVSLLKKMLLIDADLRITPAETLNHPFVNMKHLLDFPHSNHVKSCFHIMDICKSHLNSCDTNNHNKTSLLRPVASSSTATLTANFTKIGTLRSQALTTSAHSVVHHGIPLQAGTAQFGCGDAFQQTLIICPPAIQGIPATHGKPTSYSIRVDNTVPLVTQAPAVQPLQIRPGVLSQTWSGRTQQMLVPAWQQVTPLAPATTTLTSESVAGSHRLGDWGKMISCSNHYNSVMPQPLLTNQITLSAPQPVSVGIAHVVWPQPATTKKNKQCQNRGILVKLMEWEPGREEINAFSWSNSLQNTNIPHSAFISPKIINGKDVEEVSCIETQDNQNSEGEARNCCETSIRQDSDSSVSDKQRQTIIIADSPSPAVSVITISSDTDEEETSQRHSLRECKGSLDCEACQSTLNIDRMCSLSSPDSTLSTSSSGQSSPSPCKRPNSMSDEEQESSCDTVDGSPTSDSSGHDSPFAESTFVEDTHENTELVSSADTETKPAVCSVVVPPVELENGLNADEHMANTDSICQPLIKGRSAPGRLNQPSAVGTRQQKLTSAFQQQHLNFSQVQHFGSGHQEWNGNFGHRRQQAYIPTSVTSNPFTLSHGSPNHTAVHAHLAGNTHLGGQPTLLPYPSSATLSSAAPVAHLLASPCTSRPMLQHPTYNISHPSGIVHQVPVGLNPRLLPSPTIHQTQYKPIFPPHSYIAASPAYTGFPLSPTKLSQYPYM

SMILES	Activity [1]	Activity [2]	Activity [3]	Activity [4]	Activity [5]	Activity [6]	Activity [7]	Activity [8]	Activity [9]	Activity [10]	Activity [11]	Activity [12]	Activity [13]	Activity [14]	Activity [15]	Activity [16]	Activity [17]	Activity [18]
CN1CCN(CCC(=O)Nc2ccc3c(C#N)cnc(Nc4cccc(Br)c4)c3c2)CC1	100%	89%	82%	42%	76%	38%	92%	71%	85%	36%	54%	81%	87%	81%	68%	100%	95%	87%
CN(C)CCCC(=O)Nc1ccc2c(C#N)cnc(Nc3cccc(Br)c3)c2c1	100%	80%	84%	41%	72%	11%	89%	70%	89%	36%	59%	96%	100%	89%	46%	100%	93%	93%
CN(C)C/C=C/C(=O)Nc1ccc2c(C#N)cnc(Nc3cccc(Br)c3)c2c1	88%	75%	71%	33%	52%	53%	89%	69%	86%	32%	58%	74%	100%	85%	59%	97%	77%	91%
